Bioassay records from PubChem.
An excerpt weighted towards active compounds, which were near 6.8% of everything screened.
HSF1 activator = HSF-1 activators, primary screen, NIH3T3-HGL cells, MG132 stress, luminescence, single point. activation, % at 9 µM. NIH3T3-HGL HSF-1 luciferase reporter, 8 h; 100% = twice DMSO control signal. actives 1.7% (n = 300,000);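 active means mean replicate activation of at least 50% with a set share of replicates each reaching 50%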
AI-2 QS mod = Vibrio harveyi AI-2 quorum sensing modulators, primary screen, JMH597 strain, luminescence/OD600 ratio. actives 0.4% (n = 300,000). activity change, % at 7.5 µM. Vibrio harveyi JMH597 AI-2 luminescence/OD600 ratio, 9 h; stronger effect = lower value; strain lacks LuxN and CqsS sensors; 0 = neutral-control median; in the data active means activity change below about -75%, passing the limit was not always enough;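 further: luminescence divided by OD600 gain over 9 h not by final OD600 alone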
core dimer inh = inhibitors of HCV core protein dimerization, primary screen, biochemical, TR-FRET, high-throughput; TR-FRET GST/Flag-core106 dimerization, 1536-well; inhibition, % at 5 µM; actives 0.33% (n = 300,000);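 active means inhibition above the mean of all tested compounds plus 3 SD, set per screening campaign, cut at about 45% in these data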
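Assay system: GST-tagged and Flag-tagged HCV core protein residues 1-106 / Times: compound-protein-antibody incubation 4 h at 22.5 °C / Signal: time-resolved FRET, ex 340 nm, em 617 and 671 nm / Evaluation: % inhibition based on acceptor/donor emission ratio / Benchmarks: wells lacking GST-core106 and wells with excess unlabelled core106 / Repeats: singlicate, one well per compound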
ALR inh = inhibitors of human ALR sulfhydryl oxidase, primary screen, biochemical, H2O2 detection, HRP-luminol luminescence, single point; actives 3.8% (n = 290,000); purified ALR, DTT oxidation; FAD-linked sulfhydryl oxidase ALR (Homo sapiens), P55789; inhibition, % (no concentration beside the values);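 active means mean replicate inhibition above about 79%, with every replicate also reaching it, limit read from the data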
Target sequence (P55789 whole entry, looked up): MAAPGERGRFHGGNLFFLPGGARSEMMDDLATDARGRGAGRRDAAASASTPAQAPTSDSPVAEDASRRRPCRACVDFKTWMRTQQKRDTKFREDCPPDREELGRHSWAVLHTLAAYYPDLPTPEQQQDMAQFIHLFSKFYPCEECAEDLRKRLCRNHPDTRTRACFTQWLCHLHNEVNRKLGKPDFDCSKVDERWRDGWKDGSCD
PHOSPHO1 inh = PubChem AID 1565 | Phosphoethanolamine/phosphocholine phosphatase (Homo sapiens), Q8TCT1 | recombinant PHOSPHO1, absorbance phosphatase assay | inhibition, % at 13.3 µM | actives 1.1% (n = 290,000); in the data active means inhibition above about 60%
Target sequence (Q8TCT1 whole entry, looked up): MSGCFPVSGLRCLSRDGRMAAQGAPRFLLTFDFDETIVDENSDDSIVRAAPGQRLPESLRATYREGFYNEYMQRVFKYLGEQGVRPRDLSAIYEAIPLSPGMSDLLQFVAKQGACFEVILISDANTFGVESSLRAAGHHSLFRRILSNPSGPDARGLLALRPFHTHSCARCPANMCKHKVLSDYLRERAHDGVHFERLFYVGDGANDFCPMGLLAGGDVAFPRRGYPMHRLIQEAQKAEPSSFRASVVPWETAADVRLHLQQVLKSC
HSF1 inh = HSF1 inhibitors in luciferase reporter cells, primary screen, cell-based, NIH3T3, luminescence; NIH3T3-HGL HSE-luciferase, MG132-induced, luminescence 8 h; stronger effect = lower value; activity change, negative = inhibition, % at 7.5 µM (by protocol); actives 0.77% (n = 300,000);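 active means more than half of replicate wells show activity change below -50%, luminescence cut by over half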;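 further: luciferase reports HSF-1 transcriptional activity via heat shock element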
Large screens that a line does not name were inactive.

CC(C(=O)N(C)C1CCCCC1)N1CCC(C(N)=O)CC1 (stereo not given)	none
CCN(CC)Cc1c(O)ccc2cc(-c3nc4ccccc4n3C)c(=O)oc12	HSF1 activator 68
Cc1ccccc1NC(=O)CSc1nnc(C)c2ccccc12	ALR inh 96.3 (no result: AI-2 QS mod)
O=C(NCCCn1ccnc1)c1cccc(Br)c1	none
COc1cc(/C=C2/C(=O)CNC2=O)ccc1O	ALR inh 99
CCCCCn1c(=S)[nH]c2cc(C(=O)N3CCCC3)ccc2c1=O	none
COC(=O)CCCC1=CC2=CC(=O)C(C)(OC(=O)C3CCCC3)C(=O)C2=CO1 (stereo not given)	core dimer inh 63.8
CCCCC(NC(=O)CCc1c(C)c2cc3c4c(oc3c(C)c2oc1=O)CCCC4)C(=O)O (stereo not given)	ALR inh 95.9 (no result: core dimer inh)
NCCCCCc1nnc(SCC(=O)c2ccc(Cl)cc2)o1	HSF1 activator 58.0 (no result: ALR inh)
Cc1cc(NC(=O)OC2CCCCC2)ccc1[N+](=O)[O-]	HSF1 activator 71
O=C(NCCCCNC(=O)c1cccnc1Cl)c1cccnc1Cl	none
CCOC(=O)C1=C(C)OC2(O)c3ccccc3C(=O)C12O (stereo not given)	none
CC(C)Cn1c(N)c(C(=O)COC(=O)c2ccc(O)cc2)c(=O)n(C)c1=O	none
CCOC(=O)N1CCN(C(=O)CSCC(=O)Nc2nc(-c3ccc(C)cc3)cs2)CC1	ALR inh 99
COc1nc(-c2ccccc2)cc(C(F)(F)F)n1	none
O=C(Nc1cccs1)Nc1ccc(Br)cc1F	HSF1 activator 59.8
CC(C)(C)c1ccc(OCc2ccc(C(=O)NCc3cccnc3)o2)cc1	HSF1 activator 112
NCCCCCc1nnc(SCc2ccccc2Cl)o1	none
Cc1[nH]c2ccccc2c1CCC(N)=O	ALR inh 99
CN(Cc1ccccc1)C(=O)COC(=O)C1CCN(S(=O)(=O)c2ccc(Cl)c(C(F)(F)F)c2)CC1	none (no result: PHOSPHO1 inh)
CC1(C)CC(=O)C(C2C3=C(CC(C)(C)CC3=O)OC3=C2C(=O)CC(C)(C)C3)=C(O)C1	HSF1 activator 67
COc1cccc(N=Nc2c(N)[nH][nH]c2=O)c1	none (no result: ALR inh)
Cc1ccc(NC(=O)Cc2noc3ccccc23)cc1	none
CCN(c1ccccc1)S(=O)(=O)c1ccc(C(=O)N2CCN(c3ccccc3)CC2)cc1	none (no result: HSF1 activator, AI-2 QS mod, core dimer inh, PHOSPHO1 inh, HSF1 inh)
CCOC(=O)n1c(=O)[nH]c2ccc(Br)cc21	none
N#CCCN(C(=O)COC(=O)c1ccc(S(=O)(=O)N2CCCC2)cc1)c1cccc(Cl)c1	none (no result: HSF1 activator, AI-2 QS mod, core dimer inh, PHOSPHO1 inh, HSF1 inh)
CCOP(=O)(OCC)C(Nc1cccc([N+](=O)[O-])c1)c1ccc(OC)cc1 (stereo not given)	none
O=C(C1CCCC1)N1CCCC(Nc2ccccc2)C1 (stereo not given)	ALR inh 99
CCCCn1c(N)c(N(CC(C)C)C(=O)c2ccc(Br)s2)c(=O)[nH]c1=O	none
c1ccc(-n2cnc3cc(NCc4ccncc4)ccc32)cc1	ALR inh 99.1
Oc1c(Cl)cc(Cl)cc1CNc1ccc(Br)cn1	ALR inh 93
O=C(O)c1cc(NC(=O)c2ccccc2F)cc(NC(=O)c2ccccc2F)c1	none (no result: AI-2 QS mod)
CCOc1ccc(CCNC(=O)C(O)c2ccccc2)cc1 (stereo not given)	ALR inh 99
Cc1ccc(C2=NS(=O)(=O)N(C)C(C(=O)NC3CCCC3)=C2)cc1	none
CCOC(=O)COc1cnc2ccccc2n1	none
CCn1cc(C(=O)NCc2ccco2)c(=O)c2ccc(C)nc21	none
COc1ccc(OCC(=O)Nc2cc(-c3nn(C)c(=O)c4ccccc34)ccc2OC)cc1	none (no result: ALR inh)
COc1ccc(S(=O)(=O)N2CCN(CCC(=O)Nc3ccccc3F)CC2)cc1	none
CCC(=O)NC(=S)NNC(=O)c1ccccc1[N+](=O)[O-]	PHOSPHO1 inh 65
Cc1ccc(/C(N)=N/OC(=O)Cc2ccccc2)cc1	none
CCCn1c(NCc2ccc(N(C)C)cc2)nc2ccccc21	none (no result: ALR inh)
COC(=O)CSc1nc2sc3c(c2c(=O)n1C1CCCCC1)CCN(C)C3	ALR inh 92
N#CC1(C#N)COC23CCCCC2C1(C#N)C(=N)O3 (stereo not given)	HSF1 inh -70
O=C(NCCC1CCCCN1S(=O)(=O)c1ccccc1)C(=O)Nc1ccccc1F (stereo not given)	none (no result: ALR inh, PHOSPHO1 inh)
CSc1ccc(C2C(C#N)=C(N)Oc3c2ccc(=O)c2c(C)oc(C)c32)cc1 (stereo not given)	core dimer inh 78 (no result: ALR inh)
COc1ccc(N=c2scc(-c3ccc(OC)cc3)n2CCO)cc1	ALR inh 86.5
CCc1sc(NC(=O)CCC(=O)O)nc1-c1cc2ccccc2oc1=O	none
Cc1ccc(CNC(=O)CC(C)S(=O)(=O)c2ccc3c(c2)NC(=O)CS3)o1 (stereo not given)	ALR inh 98
O=C(Nc1ccc(Cl)cn1)c1ccc([N+](=O)[O-])o1	HSF1 activator 140, AI-2 QS mod inconclusive (no result: core dimer inh, ALR inh)
CC(=O)Nc1ccc(NC(=O)C2CCN(C(=O)c3cccs3)CC2)cc1	none
Cc1nnc(SCc2cnc(-c3ccccc3)o2)[nH]c1=O	ALR inh 99
COc1ccc(CCNC(=O)C2CC(=O)N(C3CCCCC3)C2)cc1OC (stereo not given)	none
CC(=O)N1CCN=C1SCc1ccc(C(F)(F)F)cc1	ALR inh 99.0
C=CCNC(=S)Nc1sc2c(c1C(N)=O)CCCC2	ALR inh 98.3
Cc1ccc(NC(=O)CCc2nc3ccccc3c(=O)[nH]2)cc1S(=O)(=O)N1CCOCC1	none (no result: PHOSPHO1 inh)
COc1ccccc1N1CCN(/N=C/c2cccc(O)c2)CC1	none
Nc1cc(C(=O)O)ccc1Sc1ccccc1C(=O)O	PHOSPHO1 inh 63
COc1cccc(N2CCC(N3CCN(C)C(CCO)C3)CC2)c1 (stereo not given)	ALR inh 93.7 (no result: PHOSPHO1 inh)
CCOc1ccc(C(=O)Nc2cccc(C)n2)cc1	none
O=C(Cc1n[nH]c(=O)c2ccccc12)OCC(=O)c1ccc(F)c(F)c1	none (no result: ALR inh, PHOSPHO1 inh)
CCOc1ccc2nc(SCC(=O)Nc3ccc4c(c3)OCCO4)[nH]c2c1	none
NS(=O)(=O)c1ccc(CCNC(=O)Cc2ccc(S(=O)(=O)N3CCOCC3)s2)cc1	none (no result: PHOSPHO1 inh)
CNC(=S)N(CCCO)Cc1cc2cc3c(cc2[nH]c1=O)OCO3	none
CCNc1nc(NCC)nc(N/N=C/c2ccc([N+](=O)[O-])o2)n1	AI-2 QS mod -158
O=C(CSCCc1ccccn1)Nc1ccccn1	ALR inh 98.2
CCCCCCCCCCCCN1[C@@H](CC(=O)O)c2cc(F)ccc2S1(=O)=O	ALR inh 98 (no result: PHOSPHO1 inh)
